# In the library only some 4% were active in any assay of this set; here they are far more common.
# ERa coact pot: enhances coactivator binding to human estrogen receptor alpha; AID 639; coactivator binding (% of control), % at 25.6 µM; P03372; actives 1.3% (n = 86,000); TR-FRET ERalpha-LBD/SRC-Cy5 coactivator binding, 2 h; 100 = basal binding, no effect; in the data active means activity above about 200%;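 further: binding measured in presence of low estradiol as agonist stimulus; 0% = peptide alone without receptor and 100% = receptor with peptide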
# Smad3 FoxH1 inh: Smad3 (human) transcription factor binding inhibition; P84022; TR-FRET Smad3/Dy647-FoxH1 peptide binding, europium anti-His; inhibition, % at 25 µM; actives 0.29% (n = 88,000);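 active means compounds that reduce the energy-transfer binding signal between the protein and its labelled peptide by more than half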;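 further: 0% = Smad3 plus labelled peptide maximal FRET and 100% = peptide-only background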
# ERa SRC1 inh: ER-alpha (human) coactivator binding inhibition | actives 1.7% (n = 86,000) | TR-FRET ER-alpha LBD / SRC-1 peptide, estradiol-bound | inhibition, % at 25.6 µM | AID 629; in the data active means inhibition above about 50%;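 further: 0% = receptor plus peptide control and 100% = peptide only without receptor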
# ERb SRC1 inh: blocks coactivator binding to human estrogen receptor beta. Q92731. TR-FRET ER-beta LBD / SRC1-Cy5 peptide binding; receptor agonist-loaded with 1 µM estradiol. inhibition, % at 25.6 µM. actives 1.3% (n = 86,000);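 active means compounds whose percent inhibition of the receptor-coactivator binding signal exceeds about 50% in the single-dose screen, limit read from the data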;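 further: 0% = receptor plus peptide wells without compound and 100% = peptide-only wells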
# Target sequence (Q92731 whole entry, looked up, the tested form may be a part): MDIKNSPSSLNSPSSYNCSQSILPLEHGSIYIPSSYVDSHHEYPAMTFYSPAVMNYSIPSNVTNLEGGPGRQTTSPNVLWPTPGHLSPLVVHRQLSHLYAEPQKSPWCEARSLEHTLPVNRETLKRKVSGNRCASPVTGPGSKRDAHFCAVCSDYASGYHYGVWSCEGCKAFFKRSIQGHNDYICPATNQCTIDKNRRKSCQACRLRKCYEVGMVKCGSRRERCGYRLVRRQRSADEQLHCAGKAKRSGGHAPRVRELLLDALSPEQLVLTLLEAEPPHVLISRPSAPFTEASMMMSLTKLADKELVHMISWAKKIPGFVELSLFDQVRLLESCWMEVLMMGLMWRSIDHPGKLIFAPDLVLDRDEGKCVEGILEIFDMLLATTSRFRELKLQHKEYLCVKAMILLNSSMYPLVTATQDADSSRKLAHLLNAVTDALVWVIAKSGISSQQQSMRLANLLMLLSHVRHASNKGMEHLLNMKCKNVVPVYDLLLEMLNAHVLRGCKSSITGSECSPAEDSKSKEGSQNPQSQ
# HIV Rev-RRE inh: HIV Rev-RRE protein-RNA interaction inhibition | P05866 | Rev peptide-RRE RNA binding, FRET | inhibition, % at 8 µM | actives 0.79% (n = 97,000) | AID 704;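 active means inhibition above the screen-wide mean plus 3 SD, cut at about 35% in these data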;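 further: 0% = median DMSO wells and 100% = median Neomycin B control wells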
# Target sequence (P05866 whole entry, looked up): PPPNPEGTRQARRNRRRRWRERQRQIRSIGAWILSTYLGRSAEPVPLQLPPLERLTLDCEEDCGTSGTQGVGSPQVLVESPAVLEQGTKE
#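 Assay system: labelled RRE RNA duplex and labelled Rev peptide / Medium: HEPES pH 7.5 salt buffer with EDTA / Reagent: labelled Rev peptide / Schedule: 5 + 15 min at 25 °C / Signal: FRET, excitation 480 nm, emission 540 nm donor and 671 nm acceptor / Benchmarks: DMSO and neomycin B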
# FAK blocker: FAK (human) kinase inhibition; actives 0.84% (n = 97,000); AID 727; biochemical FAK kinase activity assay; inhibition, %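 (tested at 7 µM)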; in the data active means inhibition above about 19%;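 further: 0% = DMSO and 100% = reference compound high control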
# * hit, by the source's call; x = not tested or not shown; [ ] = remark or other dose.
SMILES,ERa coact pot,Smad3 FoxH1 inh,ERa SRC1 inh,ERb SRC1 inh,HIV Rev-RRE inh,FAK blocker
CC(C)c1ccc(O)c(O)c(=O)c1 (tested in a mixture with another compound),x,16.0,x,x,x,x
C(CCc1nnc2c(n1)CCCC2)Cc1nnc2c(n1)CCCC2,x,-2.6,x,x,x,x
Cc1cc(=O)[nH]c(/N=C(\N)Nc2ccc(Cl)cc2)n1,x,-15.4,x,x,x,x
O=C(CSc1nnc(-c2ccncc2)n1-c1ccc(F)cc1)NC(=O)NCc1ccco1,78.2,-13.6,68.0*[fluorescence artefact?],54.6*[fluorescence artefact?],-1.9,13.4
C/C(=N\Nc1ccc2ccccc2n1)c1ccccc1O,x,9.3,x,x,x,x
COc1ccc2ccccc2c1C(O)c1nccn1C (stereo not given),102.6,-7.5,-7.3,-6.3,134.7*[fluorescence artefact?],17.9
O=c1c2ccccc2nc(SCc2cc(F)cc3c2OCOC3)n1Cc1ccco1,227.4*[fluorescence artefact?],0.4,23.1,17.1,6.1,-0.3
c1ccc2c(c1)CC1(CCCC1)n1nnnc1-2,124.1,2.9,6.9,5.5,6.2,1.5
CN=Cc1nc(-c2ccccc2)oc1O,104.5,-12.0,2.4,-3.1,4.9,2.3
COc1cc2c3c(c1)/C(=C1/SC(NC(C)=O)=NC1=O)C(=O)N3C(C)(C)C=C2C,49.0,11.0,77.0*[fluorescence artefact?],54.1*,2.6,0.8
COc1cc(C(=O)Nc2cccc(-c3nc4cc(C)ccc4o3)c2)cc(OC)c1OC,252.0*[fluorescence artefact?],4.0,72.2*[fluorescence artefact?],31.8,x,x
C[C@]12CC[C@@H]3c4ccc(O)cc4C(=O)C[C@H]3[C@@H]1CC[C@@H]2O,705.4*,4.8,3.5,0.9,x,x
COc1ccc(OC)c(NC(=O)C2CCN(c3cc(-c4ccccc4)nc4ncnn34)CC2)c1,127.0,3.2,30.8,55.7*[fluorescence artefact?],7.6,1.8
O=C(COc1cccc2ccccc12)N1c2ccccc2CCc2ccccc21,x,x,x,x,6.4,5.5
Cc1[nH]n(-c2ccc(S(=O)(=O)O)cc2)c(=O)c1N=Nc1ccccc1,x,7.8,x,x,x,x
CC1=CC(C)(C)Nc2ccc(C)cc21,121.4,73.0*,3.1,-1.5,1.1,-3.0
Cn1ccnc1C(O)c1ccc(OCc2ccccc2)cc1 (stereo not given),87.3,10.0,2.6,-3.4,x,x
COC(=O)CSc1nc2cc(C)ccc2cc1C#N,104.7,-10.6,-10.5,-6.7,11.9,3.0
Cc1ccc(C)c(SCC(=O)OCC(=O)c2ccco2)c1,69.9,7.0,65.2*,62.9*,-3.7,9.4
O=C(c1cc(-c2ccco2)on1)N1CCc2ccccc2C1,91.0,1.5,58.4*,50.8*,5.2,10.7
CCOC(=O)c1sc(NC(=O)CCn2nnc3ccccc32)c(C(=O)OCC)c1C,182.8,2.2,14.6,8.4,x,x
CCC1(C)NC(=O)N(CC(=O)Nc2sc3c(c2C(N)=O)CCC3)C1=O (stereo not given),21.8,18.0,75.8*,82.7*[fluorescence artefact?],x,x
CCOc1cc(-n2cnnn2)c(OCC)cc1NC(=O)c1cc2ccc(N(CC)CC)cc2oc1=O,190.8,5.1,83.9*[fluorescence artefact?],53.2*[fluorescence artefact?],33.9,-5.5
COc1ccc(C2C=C(c3ccccc3)Nc3nc(NC(C)=O)nn32)cc1 (stereo not given),97.9,2.9,-2.1,-0.1,42.4*,2.6
CCOC(=O)Cc1csc(NC(=O)c2ccc(Br)s2)n1,116.6,1.9,-1.6,-1.9,-0.4,0.7
SMILES,ERa coact pot,Smad3 FoxH1 inh,ERa SRC1 inh,ERb SRC1 inh,HIV Rev-RRE inh,FAK blocker
CCOc1cccc2sc(NC(=O)c3ccc(Br)s3)nc12,432.9*[fluorescence artefact?],-370.0,44.7,48.1,6.5,-208.6
O=C(Cc1ccccc1)Nc1ccc2oc(-c3ccncc3)nc2c1,299.3*[fluorescence artefact?],10.3,51.5*[fluorescence artefact?],47.3,x,x
O=S(=O)(c1ccc(N2CCN(S(=O)(=O)c3ccc4c(c3)OCCO4)CC2)nc1)N1CCCC1,275.2*[fluorescence artefact?],-0.2,34.7,44.5,4.3,2.3
CCC1(C)Cc2c(C#N)c(N)sc(=S)c2CO1 (stereo not given),45.5,-15.2,-9.8,-4.1,14.4,-2.8
Cc1ccccc1NC(=O)CSc1nnc(-c2ccco2)c(-c2ccco2)n1,58.2,5.8,71.3*,72.1*,10.8,15.2
N#Cc1cc2c(=O)n3ccccc3nc2n(CCCn2ccnc2)c1=N,61.2,3.5,35.2,56.5*,7.0,5.0
O=C(c1cc(-c2ccco2)on1)N1CCCc2ccccc21,95.1,9.9,65.9*,52.0*,-3.3,8.7
O=C(OCc1cc(=O)n2cc(Br)ccc2n1)C1COc2ccccc2O1 (stereo not given),76.9,2.5,34.1,28.3,0.3,-1.0
N#C/C(=C\N1CCNC1=S)C(=O)c1ccc2ccccc2c1,x,19.5,x,x,x,x
CCOC(=O)N1CCC(n2c(=S)[nH]c3cc(OCC)c(OCC)cc3c2=O)CC1,106.2,13.9,41.0,51.9*[fluorescence artefact?],x,x
CCOC(=O)c1cnc2cc(-c3ccc(C)cc3)nn2c1-c1ccccc1,247.0*[fluorescence artefact?],-3.5,13.1,46.2,0.0,1.2
COc1ccc(S(=O)(=O)N(Cc2ccccc2)Cc2nc3ccccc3c(=O)[nH]2)cc1,115.5,8.8,-1.6,-4.9,11.2,-2.2
Cc1cc(NC(=O)CN2CC3CC(C2)c2cccc(=O)n2C3)nc2c1c(=O)oc1ccccc12 (stereo not given),46.5,11.5,61.3*[fluorescence artefact?],57.6*,x,x
CCOC(=O)COn1c(=O)c(=O)n(O)c2ccccc21,74.2,11.2,36.0,50.1*[fluorescence artefact?],x,x
Cc1ccc2nc(SCC(=O)Nc3ccccc3N3CCOCC3)c(C#N)cc2c1,216.8*[fluorescence artefact?],-7.3,18.9,17.2,17.9,-14.5
COc1ccc2nc(-c3ccc(N)cc3)[nH]c2c1,97.9,7.8,1.4,10.2,-4.3,2.4
Cc1sc2nc(SCc3nnc(-c4cccs4)o3)n(C3CCCC3)c(=O)c2c1C,107.5,9.1,-8.1,-1.1,13.1,4.9
CN(C)S(=O)(=O)c1nc(Cl)c2[nH]cnc2n1,x,16.5,x,x,x,x
Clc1ccccc1C(Nc1ncccn1)Nc1ncccn1,x,8.2,x,x,x,x
O=C(O)CCCNc1cc(N2CCC3(CC2)OCCO3)c2noc3c2c1C(=O)c1ccccc1-3,41.1,98.2*[fluorescence artefact?],27.2,87.7*[fluorescence artefact?],122.5*[fluorescence artefact?],0.6
O=C1CN2CCN(CC2)CC(=O)Nc2ccc(cc2)S(=O)(=O)c2ccc(cc2)NC(=O)CN2CCN(CC2)CC(=O)Nc2ccc(cc2)S(=O)(=O)c2ccc(cc2)N1,x,-3.0,x,x,x,x
CN[C@@H](c1ccncc1)[C@@H](NC)c1ccncc1,x,-10.0,x,x,x,x
CC(C)COC(=O)c1nnsc1NC(=O)Nc1ccccc1,113.1,6.2,64.3*[fluorescence artefact?],60.8*,7.6,9.4
O=S(=O)(c1cccc(-c2nc3ccccc3s2)c1)N1CCOCC1,100.3,15.4,-1.2,68.5*,6.1,-1.2
CCc1c(C)sc(NC(=O)c2cnn3cccnc23)c1C#N,261.7*[fluorescence artefact?],4.6,36.1,32.3,11.4,-0.9
CCc1ccccc1N1CSC2=C(C#N)C(c3cc(OC)c(OC)cc3OC)CC(=O)N2C1 (stereo not given),225.0*[fluorescence artefact?],15.9,-6.0,-0.5,6.9,16.2
CCc1ccc(CNC(=O)c2cc3c(C)nc4ccccc4c3o2)cc1,64.1,-17.9,15.2,60.5*[fluorescence artefact?],-1.3,0.2
